Reference: ChEMBL document CHEMBL1129585, “Synthesis and biological activity of conformationally restricted analogs of milnacipran: (1S,2R)-1-phenyl-2-[(S)-1-aminopropyl]-N,N-diethylcyclopropanecarboxami de, an efficient noncompetitive N-methyl-D-aspartic acid receptor antagonist” (J Med Chem, 1996)

Legend:
Rattus norvegicus = species: Rattus norvegicus; assay: Ratio of 5 HT inhibition to NMDA receptor binding
[1] = biological target: Sodium-dependent serotonin transporter (Rattus norvegicus, UniProt P31652); assay: Inhibition of [3H]-paroxetine binding on serotonin transporter of rat cerebral cortical synaptic membrane
In short: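 Rat cerebral cortical synaptic membranes incubated with test agent at various concentrations, [³H]paroxetine 2 nM, in 50 mM Tris-HCl pH 7.4 with 120 mM NaCl and 5 mM KCl, 20 °C for 45 min. Stopped by rapid filtration on polyethylenimine-presoaked glass-fiber filters, washed with cold Tris-HCl. Bound radioactivity counted. Result given as Ki.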

Glutamate NMDA receptor = assay: Inhibition of [3H]-MK-801 binding to NMDA receptor from rat cerebral cortical synaptic membrane
[2] = biological target: Glutamate receptor ionotropic, NMDA 2C (Rattus norvegicus) (UniProt Q00961); assay: (§1) Percentage inhibition of N-methyl-D-aspartic acid (NMDA) receptor produced by oocytes; format: cell-based; settings: Xenopus laevis; Oocyte; concentration not given here
In short: (§2)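 Xenopus oocytes injected with whole-brain mRNA from 10-day-old Wistar rats (guanidine/CsCl extraction), then two-electrode voltage-clamped with 3 M KCl-filled electrodes. Currents evoked by 30 µM NMDA plus 10 µM Gly with test agent present at different concentrations. Block of the NMDA response recorded as percent inhibition or IC50.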

[3] = biological target: Glutamate receptor ionotropic, NMDA 2C (Rattus norvegicus, UniProt Q00961); assay: Concentration required to inhibit of N-methyl-D-aspartic acid (NMDA) receptor produced by oocytes; format: functional, cell-based, Oocyte
In short: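 Xenopus oocytes were injected with whole-brain mRNA from 10-day-old Wistar rats, extracted by the guanidine/CsCl method. They were two-electrode voltage-clamped with electrodes filled with 3 M KCl. Currents were evoked by 30 µM NMDA plus 10 µM Gly in the presence of test compound at different concentrations. The read-out was block of the NMDA response, given as IC50 or percent inhibition.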

[4] = biological target: Glutamate receptor ionotropic, NMDA 2C (Rattus norvegicus) (UniProt Q00961); assay: as §1; format: functional, cell-based; settings: Xenopus laevis; Oocyte; concentration not given here; in short: as §2

Chain of Sodium-dependent serotonin transporter (P31652 whole entry): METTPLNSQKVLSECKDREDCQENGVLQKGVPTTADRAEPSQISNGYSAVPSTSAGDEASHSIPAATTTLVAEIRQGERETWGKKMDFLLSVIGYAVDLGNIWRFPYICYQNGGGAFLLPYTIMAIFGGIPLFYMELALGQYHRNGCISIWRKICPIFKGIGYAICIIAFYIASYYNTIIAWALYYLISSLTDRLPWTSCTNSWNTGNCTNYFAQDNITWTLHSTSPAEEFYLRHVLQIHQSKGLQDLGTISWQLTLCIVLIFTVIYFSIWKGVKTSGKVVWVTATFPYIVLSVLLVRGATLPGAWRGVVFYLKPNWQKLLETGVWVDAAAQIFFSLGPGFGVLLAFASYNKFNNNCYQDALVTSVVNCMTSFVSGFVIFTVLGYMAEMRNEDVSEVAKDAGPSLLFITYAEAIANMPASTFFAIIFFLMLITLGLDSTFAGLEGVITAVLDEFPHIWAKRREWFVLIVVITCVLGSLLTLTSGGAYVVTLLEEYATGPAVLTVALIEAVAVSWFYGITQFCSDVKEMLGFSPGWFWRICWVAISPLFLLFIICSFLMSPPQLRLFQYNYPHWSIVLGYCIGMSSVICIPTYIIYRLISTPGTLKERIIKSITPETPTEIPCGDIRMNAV
Chain of Glutamate receptor ionotropic, NMDA 2C (Q00961 whole entry): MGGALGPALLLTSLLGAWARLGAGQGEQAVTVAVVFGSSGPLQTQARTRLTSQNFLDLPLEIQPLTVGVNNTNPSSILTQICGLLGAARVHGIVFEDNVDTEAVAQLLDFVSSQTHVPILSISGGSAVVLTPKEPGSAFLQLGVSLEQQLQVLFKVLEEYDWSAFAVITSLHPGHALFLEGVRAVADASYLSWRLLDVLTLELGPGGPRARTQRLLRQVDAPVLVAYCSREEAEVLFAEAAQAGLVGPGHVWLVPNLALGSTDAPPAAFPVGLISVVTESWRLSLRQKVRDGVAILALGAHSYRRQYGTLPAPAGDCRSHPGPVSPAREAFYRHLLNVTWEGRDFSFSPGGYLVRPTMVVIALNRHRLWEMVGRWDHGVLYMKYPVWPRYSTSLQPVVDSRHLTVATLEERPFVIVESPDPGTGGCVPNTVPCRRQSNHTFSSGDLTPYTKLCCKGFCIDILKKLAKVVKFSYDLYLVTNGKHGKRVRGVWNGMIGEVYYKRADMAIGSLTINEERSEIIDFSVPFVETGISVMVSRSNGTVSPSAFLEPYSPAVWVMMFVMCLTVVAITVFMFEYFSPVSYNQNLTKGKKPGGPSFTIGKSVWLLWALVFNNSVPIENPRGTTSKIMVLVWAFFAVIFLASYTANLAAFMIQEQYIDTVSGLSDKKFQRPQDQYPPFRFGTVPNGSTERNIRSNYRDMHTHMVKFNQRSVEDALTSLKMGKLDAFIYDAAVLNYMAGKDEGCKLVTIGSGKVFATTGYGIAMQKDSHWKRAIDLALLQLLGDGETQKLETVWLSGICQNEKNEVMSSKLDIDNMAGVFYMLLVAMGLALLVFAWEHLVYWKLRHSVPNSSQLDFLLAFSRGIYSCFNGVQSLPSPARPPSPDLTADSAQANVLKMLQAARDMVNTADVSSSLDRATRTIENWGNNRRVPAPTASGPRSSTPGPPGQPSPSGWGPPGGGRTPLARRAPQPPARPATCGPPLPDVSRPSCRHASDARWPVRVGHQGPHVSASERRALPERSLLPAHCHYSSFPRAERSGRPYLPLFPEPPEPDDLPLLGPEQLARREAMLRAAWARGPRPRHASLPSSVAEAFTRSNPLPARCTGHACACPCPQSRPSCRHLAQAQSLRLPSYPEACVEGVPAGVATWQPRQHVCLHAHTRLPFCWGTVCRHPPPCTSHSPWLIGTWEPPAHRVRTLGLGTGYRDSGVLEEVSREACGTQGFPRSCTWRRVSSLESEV
Chain of Glutamate receptor ionotropic, NMDA 2C (Rattus norvegicus) (Q00961 20-1237 limits assumed): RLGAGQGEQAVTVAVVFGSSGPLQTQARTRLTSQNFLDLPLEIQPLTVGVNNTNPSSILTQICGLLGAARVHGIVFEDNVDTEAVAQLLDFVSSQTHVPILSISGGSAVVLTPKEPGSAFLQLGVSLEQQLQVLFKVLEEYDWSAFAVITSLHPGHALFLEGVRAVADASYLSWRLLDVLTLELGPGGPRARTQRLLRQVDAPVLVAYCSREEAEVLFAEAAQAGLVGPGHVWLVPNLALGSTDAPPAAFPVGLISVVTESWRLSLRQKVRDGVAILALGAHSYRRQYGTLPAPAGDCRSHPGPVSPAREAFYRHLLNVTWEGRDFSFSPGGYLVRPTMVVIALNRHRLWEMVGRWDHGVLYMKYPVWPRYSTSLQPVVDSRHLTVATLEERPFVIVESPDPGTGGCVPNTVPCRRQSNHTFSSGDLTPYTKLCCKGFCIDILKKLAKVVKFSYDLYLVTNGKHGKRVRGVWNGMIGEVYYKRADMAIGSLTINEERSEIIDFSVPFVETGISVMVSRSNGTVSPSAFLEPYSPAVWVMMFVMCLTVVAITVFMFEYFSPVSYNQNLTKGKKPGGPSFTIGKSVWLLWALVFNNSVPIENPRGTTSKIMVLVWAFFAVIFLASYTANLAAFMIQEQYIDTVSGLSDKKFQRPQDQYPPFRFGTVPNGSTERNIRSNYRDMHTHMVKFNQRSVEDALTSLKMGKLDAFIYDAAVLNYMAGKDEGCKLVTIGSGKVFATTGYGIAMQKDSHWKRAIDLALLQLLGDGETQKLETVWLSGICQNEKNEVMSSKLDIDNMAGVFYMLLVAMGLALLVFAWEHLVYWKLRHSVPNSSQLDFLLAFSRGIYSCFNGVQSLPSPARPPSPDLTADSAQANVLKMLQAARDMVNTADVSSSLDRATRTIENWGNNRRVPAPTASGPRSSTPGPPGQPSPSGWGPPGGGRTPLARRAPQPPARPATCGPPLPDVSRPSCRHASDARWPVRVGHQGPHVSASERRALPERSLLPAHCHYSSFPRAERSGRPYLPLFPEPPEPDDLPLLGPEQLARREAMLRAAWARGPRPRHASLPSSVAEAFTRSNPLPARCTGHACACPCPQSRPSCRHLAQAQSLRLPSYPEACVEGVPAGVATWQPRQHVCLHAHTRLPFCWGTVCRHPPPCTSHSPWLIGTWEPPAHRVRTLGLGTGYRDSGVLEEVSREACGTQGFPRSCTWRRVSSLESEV

| Compound | Ki [1] [nM] | IC50 (Glutamate NMDA receptor) [nM] | also measured |
| --- | --- | --- | --- |
| CCN(CC)C(=O)[C@@]1(c2ccccc2)C[C@H]1C(N)c1ccccc1 (some centres not stated) | > 100000 | 17000 | Selectivity index (Rattus norvegicus): > 5.9 |
| CCN(CC)C(=O)[C@@]1(c2ccccc2)C[C@H]1C(N)CC(C)C (some centres not stated) | > 100000 | 4200 | Selectivity index (Rattus norvegicus): > 24 |
| CCCC(N)[C@@H]1C[C@@]1(C(=O)N(CC)CC)c1ccccc1 (some centres not stated) | 37000 | 1000 | Selectivity index (Rattus norvegicus): 37 |
| C=CC(N)[C@@H]1C[C@@]1(C(=O)N(CC)CC)c1ccccc1 (some centres not stated) | 23 | 160 | Selectivity index (Rattus norvegicus): 0.14 |
| C[C@]12N[C@H](Cc3ccccc31)c1ccccc12 | – | – | inhibition [2]: 98% |
| CCN(CC)C(=O)[C@@]1(c2ccccc2)C[C@H]1C(C)N (stereo in doubt; 2a) | 14 | 350 | IC50 [3]: 2300 nM |
| CCC(N)[C@@H]1C[C@@]1(C(=O)N(CC)CC)c1ccccc1 (stereo in doubt; 2b) | 24000 | 200 | IC50 [3]: 2200 nM |
| CCN(CC)C(=O)[C@@]1(c2ccccc2)C[C@H]1C(C)N (stereo in doubt; 3a) | 2400 | 6500 | – |
| CCC(N)[C@@H]1C[C@@]1(C(=O)N(CC)CC)c1ccccc1 (stereo in doubt; 3b) | > 100000 | – | – |
| CCN(CC)C(=O)[C@]1(c2ccccc2)C[C@@H]1C(C)N (stereo in doubt; form 1) | > 100000 | – | – |
| CCC(N)[C@H]1C[C@]1(C(=O)N(CC)CC)c1ccccc1 (stereo in doubt; form 1) | > 100000 | – | IC50 [3]: 39000 nM |
| CCN(CC)C(=O)[C@]1(c2ccccc2)C[C@@H]1C(C)N (stereo in doubt; form 2) | 170 | 19000 | – |
| CCC(N)[C@H]1C[C@]1(C(=O)N(CC)CC)c1ccccc1 (stereo in doubt; form 2) | > 100000 | – | – |
| CNC1(c2ccccc2Cl)CCCCC1=O (configuration not stated) [KETAMINE] | – | 610 | – |
| CCN(CC)C(=O)[C@@]1(c2ccccc2)C[C@H]1CN [LEVOMILNACIPRAN] | 8.5 | – | inhibition [4]: 53% |
| c1ccc(C2(N3CCCCC3)CCCCC2)cc1 [PHENCYCLIDINE] | – | 9.8 | – |
